The values below come from ChEMBL document CHEMBL1156101, “Discovery and optimization of potent and selective triazolopyridazine series of c-Met inhibitors” (Bioorg Med Chem Lett, 2009).

Series [1] addresses T1, Cytochrome P450 3A4 (Homo sapiens, UniProt P08684). The series is described as follows: Inhibition of human CYP3A4. Type of series: ADME.
Series [2] concerns the target T1, Cytochrome P450 3A4. The series is described as follows: Inhibition of human CYP3A4 in human liver microsomes preincubated with NADPH. The class given is ADME, Microsome.
In series [3] the target is Hepatocyte growth factor receptor (Homo sapiens, UniProt P08581). The series is described as follows: Inhibition of c-Met by HTRF assay.
The target in series [4] is CYP3A4 (Homo sapiens, UniProt P08684). The series is described as follows: Selective ratio of human CYP3A4 IC50 to human CYP3A4 IC50 with pre-incubation. Type of series: ADME. The settings on record: read-out: Ratio IC50.
Series [5] can be described thus: Intrinsic clearance in rat liver microsomes. Type of series: ADME, Microsome. In a few lines:
(§1)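 Intrinsic clearance was measured in vitro in rat, mouse and human liver microsomes.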

Series [6] can be described thus: AUC (0 to 24 hrs) in mouse at ED90, po. The class given is ADME, organism-based. Also noted: time < 24 hr, route oral. Conditions: plasma. In a few lines: (§2)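 NIH3T3 cells transfected with human TPR-Met, implanted as xenograft in mice. Dosing by oral gavage once daily at 3, 10, 30 and 100 mg/kg for 22 days, starting 24 h after tumor cell implantation. Vehicle: 2% HMPC, 1% Tween in water pH 2.2 w/MSA. Tumor growth and body weight followed; n = 12 per group, mean ± standard error. AUC(0-24) taken at ED50 and ED90.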

The subject of series [7] is Mus musculus. In words: Inhibition of HGF-induced c-Met phosphorylation in BALB/c mouse liver at 30 mg/kg, po after 12 hrs by electrochemiluminescent assay. Type of series: functional. In a few lines:
(§3)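 Mice were given 30 mg/kg by oral gavage in 2% HMPC, 1% Tween in water pH 2.2 w/MSA, then challenged with HGF. HGF-induced c-Met phosphorylation in liver was quantified at several time points. Plasma and liver drug levels were measured alongside. n = 3, mean ± standard deviation.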

The nature of series [8]: Half life in Sprague-Dawley rat at 0.25 mg/kg, iv in 20% hydroxypropyl beta-cyclodextrin in water pH 3.5 w/MSA vehicle. The class given is ADME, organism-based. Also noted: dose 0.25 mg/kg, route intravenous. Conditions: in vivo. An outline of the steps:
(§4)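 Male Sprague-Dawley rats, n=3, dosed intravenously at 0.25 mg/kg in 20% hydroxypropyl beta-cyclodextrin in water (pH 3.5, adjusted with MSA). In the same study, a separate oral arm used 2 mg/kg in 2% HMPC/1% Tween in water (pH 2.2, HCl) to derive bioavailability.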

A short description of series [9]: AUC (0 to 24 hrs) in mouse at ED50, po. Type of series: ADME, organism-based. Also noted: time < 24 hr, route oral. The settings on record: plasma. An outline of the steps: as §2
The nature of series [10]: Intrinsic clearance in mouse liver microsomes. Type of series: ADME, Microsome. In a few lines:
as §1

The species entered for series [11] is Homo sapiens. The series is described as follows: Plasma protein binding in human at 5 ug/ml. Conditions: read-out: PPB (converted).
The species named for series [12] is Mus musculus. The series is described as follows: Inhibition of HGF-induced c-Met phosphorylation in BALB/c mouse plasma after 6 hrs by electrochemiluminescent assay. The class given is functional. In a few lines: as §3
Series [13] is described as follows: Clearance in Sprague-Dawley rat at 0.25 mg/kg, iv in 20% hydroxypropyl beta-cyclodextrin in water pH 3.5 w/MSA vehicle. Type of series: ADME, organism-based. Also noted: dose 0.25 mg/kg, route intravenous. Conditions: in vivo. In a few lines: as §4
The test system of series [14] is Mus musculus. The series is described as follows: Toxicity in mouse xenografted with TPR-Met expressing NIH/3T3 up to 100 mg/kg, po over 22 days q.d. The class given is organism-based, NIH3T3. Conditions: in vivo, 528 h. Further details: dose 100 mg/kg, route oral. In a few lines: as §2
For series [15], the system named is Heart. The series is described as follows: Cardiotoxicity in rabbit heart assessed as electrocardiographic parameters up to 3 uM. Type of series: toxicity, tissue-based, Oryctolagus cuniculus.
Series [16] is described as follows: Intrinsic clearance in human liver microsomes. Type of series: ADME, Microsome. An outline of the steps:
as §1

Series [17] addresses Voltage-gated inwardly rectifying potassium channel KCNH2 (Homo sapiens, UniProt Q12809). In words: Inhibition of human ERG.
The nature of series [18]: Volume of distribution at steady state in Sprague-Dawley rat at 0.25 mg/kg, iv in 20% hydroxypropyl beta-cyclodextrin in water pH 3.5 w/MSA vehicle. The class given is ADME, organism-based. Also noted: dose 0.25 mg/kg, route intravenous. The settings on record: in vivo, read-out: Vdss. In a few lines: (§5)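 Male Sprague-Dawley rats, n=3. Intravenous dosing at 0.25 mg/kg in DMSO or in 20% hydroxypropyl beta-cyclodextrin in water pH 3.5 w/MSA. Oral dosing at 2 mg/kg in 2% HMPC, 1% Tween in water pH 2.2 w/HCl.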

Series [19] is described as follows: Oral bioavailability in Sprague-Dawley rat at 2 mg/kg. The settings on record: in vivo. The class given is ADME, organism-based. In a few lines: as §5
A short description of series [20]: Plasma protein binding in rat at 5 ug/ml. Type of series: ADME, cell-free. Conditions: read-out: PPB (converted). An outline of the steps: (§6)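 Plasma protein binding was measured by equilibrium dialysis at 5 µg/mL.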
The subject of series [21] is NIH3T3. In words: Antitumor activity against TPR-Met expressing NIH/3T3 xenografted in mouse dosed po over 22 days q.d. Type of series: functional. Conditions: 528 h. An outline of the steps:
as §2

For series [22], the species on record is Mus musculus. The series is described as follows: Inhibition of HGF-induced c-Met phosphorylation in BALB/c mouse liver after 6 hrs by electrochemiluminescent assay. The class given is functional. In a few lines: as §3
Series [23] in a line: AUC (0 to infinity) in Sprague-Dawley rat at 2 mg/kg, po. The class given is ADME, organism-based. Also noted: time infinity, dose 2 mg/kg, route oral. The settings on record: plasma. An outline of the steps: as §5
The nature of series [24]: Clearance in Sprague-Dawley rat at 0.25 mg/kg, iv in DMSO vehicle. The class given is ADME, organism-based. Further details: dose 0.25 mg/kg, route intravenous. Conditions: in vivo. In a few lines:
as §5

Series [25] in a line: Volume of distribution at steady state in Sprague-Dawley rat at 0.25 mg/kg, iv in DMSO vehicle. The class given is ADME, organism-based. Further details: dose 0.25 mg/kg, route intravenous. The settings on record: in vivo, read-out: Vdss. In a few lines:
as §5

Series [26] in a line: Plasma protein binding in mouse at 5 ug/ml. Type of series: ADME, cell-free. Conditions: read-out: PPB (converted). In a few lines:
as §6

The nature of series [27]: Half life in Sprague-Dawley rat at 0.25 mg/kg, iv in DMSO vehicle. Type of series: ADME, organism-based. Also noted: dose 0.25 mg/kg, route intravenous. Conditions: in vivo. An outline of the steps:
as §5

Consider `COc1ccc2c(OCc3nnc4ccc(-c5cc(F)cc(F)c5)nn34)ccnc2c1`, for which the IC50 in [1] is more than 50 µM; in series [2] it was 8.3 µM.

On to `COc1ccc2c(OCc3nnc4ccc(-c5cc(F)c(F)c(F)c5)nn34)ccnc2c1`, for which the concentration for half-maximal inhibition (IC50) in [1] is 29 µM; in series [2], 2 µM; in [3], 0.005 µM. Also, the IC50 shift in series [4] is 14.

As for `COc1ccc2c(OCc3nnc4ccc(-c5ccc(F)c(F)c5)nn34)ccnc2c1`, the results for the IC50 in series [1] and in [2] were more than 50 µM and 6.4 µM, respectively.

Take `COc1cnc2c(NCc3nnc4ccc(-c5cc(F)c(F)c(F)c5)nn34)ccnc2c1`: the IC50 is more than 50 µM in series [1] and 16 µM in [2].

`COc1cnc2c(NCc3nnc4ccc(-c5ccc(F)c(F)c5)nn34)ccnc2c1`: the results for the IC50 in [1] and in series [2] were more than 50 µM and 9.1 µM, respectively.

Turning to `COc1ccc2c(O[C@H](C)c3nnc4ccc(-c5ccccc5)nn34)ccnc2c1`, the IC50 in [1] was determined as 18 µM; in [2], 8.9 µM.

Take `COc1ccc2c(NCc3nnc4ccc(-c5ccccc5)nn34)ccnc2c1`: the half-maximal inhibitory concentration (IC50) in series [1] is more than 50 µM; in [2], 50 µM; in [3] it was 1.37 µM. For the same molecule, in series [4], the IC50 shift was more than 1.

As for `COc1cnc2c(NCc3nnc4ccc(-c5cc(C)ns5)nn34)ccnc2c1`, the microsomal CLint was determined as 59 µL/min/mg in [5], 60 µL/min/mg in series [10] and 24 µL/min/mg in series [16]. Besides, the AUC(0-t) at 24 h worked out at 4.7 µM·h in series [6] and 0.43 µM·h in series [9]. The same molecule showed an inhibition in vivo at 30 mg/kg in [7] of more than 50%. Besides, the half-life in series [8] is 1.76 h. Also, the fraction unbound at 5 ug/ml in [11] was 0.025; in series [20], 0.007. In addition, the IC50 in [1] is more than 50 µM; in [2] it was 26 µM. Besides, the concentration for an effect of 90% (EC90) in [12] is 0.136 µM; in [22] it was 1.8 µM. This molecule also gave a clearance in [13] of 3.08 mL/min/kg. The Activity entry in series [14] and in series [15] was “Non-toxic” each time. The molecule further had a Ki in [17] of 1.6 µM. Also, the Vd in series [18] is 0.303 L/kg. The molecule also gave a bioavailability in [19] of 30.5%. The molecule further displayed an ED50 in [21] of 3.3 mg/kg. For the same molecule, the ED90 in series [21] is 22 mg/kg. In [23], this molecule registered an AUC(0-inf) of 3500 ng·h/mL.

Turning to `COc1ccc2c(SCc3nnc4ccc(-c5ccccc5)nn34)ccnc2c1`, the IC50 is 4.5 µM in series [1], 7 µM in series [2] and more than 6.67 µM in series [3]. The IC50 shift in series [4] turned out to be 0.64.

Consider `COc1ccc2c(OCc3nnc4ccc(-c5cc(C)ns5)nn34)ccnc2c1`, for which the IC50 in [1] was 17 µM; in [2] it was 4.8 µM.

Regarding `COc1cnc2c(NCc3nnc4ccc(-c5cc(F)cc(F)c5)nn34)ccnc2c1`, the microsomal CLint in series [5] was found to be 53 µL/min/mg; in series [10], 49 µL/min/mg; in [16] it was 47 µL/min/mg. Further, in series [24], the clearance was 0.717 mL/min/kg. Besides, the fraction unbound at 5 ug/ml in series [11] is 0.008; in series [26] it was 0.023; in series [20] it was 0.002. Moreover, the concentration for half-maximal inhibition (IC50) is more than 50 µM in series [1] and 29 µM in series [2]. In [25], the Vd was 0.201 L/kg. This molecule came in with a Ki in [17] of 0.2 µM. In series [19], this molecule came in with a bioavailability of 62%. The AUC(0-inf) in [23] came out at 31100 ng·h/mL. In series [27], this molecule gave a half-life of 3.84 h.

Regarding `COc1ccc2c(O[C@@H](C)c3nnc4ccc(-c5ccccc5)nn34)ccnc2c1`, the IC50 in series [1] stood at 14 µM; in series [2] it was 3.9 µM.
